Measurements published in ChEMBL document CHEMBL1153403, “Design, synthesis, and evaluation of novel fluoroquinolone-aminoglycoside hybrid antibiotics” (J Med Chem, 2009).
pIC50: −log10 of the molar value. Values after ≈ are worked out from the molar mass of the structure shown.

Tests used:
[1] = test system: Escherichia coli; assay: Antibacterial activity against Escherichia coli R477-100 by double-microdilution method; assay type: functional
[2] = test system: Escherichia coli; assay: Antibacterial activity against kanamycin-resistant Escherichia coli AG100A expressing aminoglycosides resistant APH(3')-1 enzyme by double-microdilution method; assay type: functional
[3] = test system: Bacillus subtilis; assay: Antibacterial activity against aminoglycosides-susceptible Bacillus subtilis ATCC 6633 by double-microdilution method; assay type: functional
[4] = test system: Staphylococcus aureus; assay: Antibacterial activity against methicillin-resistant Staphylococcus aureus ATCC 43300 by double-microdilution method; assay type: functional
[5] = test system: Escherichia coli; assay: Antibacterial activity against Escherichia coli ATCC 25922 by double-microdilution method; assay type: functional
[6] = test system: Escherichia coli; assay: Antibacterial activity against kanamycin-resistant Escherichia coli AG100B expressing aminoglycosides resistant APH(3')-1 enzyme by double-microdilution method; assay type: functional
[7] = test system: Escherichia coli; assay: Antibacterial activity against aminoglycosides-resistant Escherichia coli BL21 harboring pETSACG1 expressing APH(3')-3a enzyme by double-microdilution method; assay type: functional
[8] = test system: Escherichia coli; assay: Resistance index, MIC for aminoglycosides-resistant Escherichia coli XL1-blue harboring pET9d expressing APH(3')-1a enzyme to MIC for Escherichia coli XL1-blue; assay type: functional
In short: (§1)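 Ratio of MIC on the plasmid-bearing resistant strain to MIC on its background strain (pETSACG1 vs BL21; pET9d or pSF815 vs XL1 blue). MICs by NCCLS double microdilution from starting concentrations of 384 and 1.5 µg/mL, in duplicate, two to four experiments.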

[9] = test system: Escherichia coli; assay: Resistance index, MIC for aminoglycosides-resistant Escherichia coli XL1-blue harboring pSF815 expressing AAC(6')-APH(2'') enzyme to MIC for Escherichia coli XL1-blue; assay type: functional; in short: as §1
[10] = test system: Escherichia coli; assay: Antibacterial activity against Escherichia coli XL1-blue by double-microdilution method; assay type: functional
[11] = test system: Escherichia coli; assay: Antibacterial activity against aminoglycosides-resistant Escherichia coli XL1-blue harboring pSF815 expressing AAC(6')-APH(2'') enzyme by double-microdilution method; assay type: functional
[12] = test system: Escherichia coli; assay: Resistance index, MIC for aminoglycosides-resistant Escherichia coli BL21 harboring pETSACG1 expressing APH(3')-3a enzyme to MIC for Escherichia coli BL21; assay type: functional; in short: as §1
[13] = test system: Escherichia coli; assay: Antibacterial activity against Escherichia coli BL21 by double-microdilution method; assay type: functional
[14] = test system: Escherichia coli; assay: Antibacterial activity against aminoglycosides-resistant Escherichia coli XL1-blue harboring pET9d expressing APH(3')-1a enzyme by double-microdilution method; assay type: functional
[15] = Inhibition of Escherichia coli topoisomerase 4 assessed as reduction in supercoiled pBR322 DNA relaxation activity after 30 mins by electrophoresis; details: read-out: IC50
In short: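 E. coli TopoIV relaxation of supercoiled pBR322 in 40 mM HEPES-KOH pH 7.6 with 100 mM potassium glutamate, 10 mM Mg(OAc)₂, 10 mM DTT, 1 mM ATP and 50 µg/mL albumin. Incubated 37 °C for 30 min, stopped with EDTA, loading dye and chloroform/isoamyl alcohol, then run on 1% agarose. Supercoiled DNA percentage was quantified from gel images. IC50 is the 50% reduction versus drug-free control.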

[16] = test system: Escherichia coli; assay: Inhibition of protein synthesis in Escherichia coli S30 extracts assessed as luciferase activity after 1 hr by coupled transcription/translation assay; assay type: functional
In short: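 Coupled transcription/translation of the pBESTluc plasmid in E. coli S30 extract with varying compound concentrations, 37 °C for 60 min. Reactions were cooled on ice, diluted in Tris-phosphate pH 7.8 reagent, and luciferase luminescence was read immediately after substrate addition. IC50 came from concentration-response curves fitted to at least two independent experiments.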

[17] = Inhibition of Escherichia coli DNA gyrase assessed as reduction in relaxed pBR322 DNA supercoiling activity after 1 hr by electrophoresis; details: read-out: IC50
In short: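 Supercoiling of relaxed pBR322 (12.5 ng/µL) by E. coli DNA gyrase in 35 mM Tris-Cl pH 7.5 with 24 mM KCl, 4 mM MgCl₂, 2 mM DTT, 1.8 mM spermidine, 1 mM ATP, 6.5% glycerol and 0.1 mg/mL BSA. Incubated 37 °C for 1 h, stopped with loading dye plus chloroform/isoamyl alcohol, and resolved on 1% agarose. IC50 is the concentration halving activity versus drug-free control.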

SMILES	MIC [1] [µg/mL]	MIC [2] [µg/mL]	MIC [3] [µg/mL]	MIC [4] [µg/mL]	MIC [5] [µg/mL]	MIC [6] [µg/mL]	MIC [7] [µg/mL]	Ratio [8]	Ratio [9]	MIC [10] [µg/mL]	MIC [11] [µg/mL]	Ratio [12]	MIC [13] [µg/mL]	MIC [14] [µg/mL]	pIC50 [15]	IC50 [16]	pIC50 [17]
NC[C@@H]1O[C@H](O[C@H]2[C@@H](O)[C@H](O[C@@H]3[C@@H](O)[C@H](N)C[C@H](N)[C@H]3O[C@H]3O[C@H](CN)[C@@H](O)[C@H](O)[C@H]3N)O[C@@H]2C(=O)Nc2ccc(-c3cn(CCCCCCN4CCN(c5cc6c(cc5F)c(=O)c(C(=O)O)cn6C5CC5)CC4)nn3)cc2)[C@H](N)[C@@H](O)[C@@H]1O	6 (≈ 5.07 µM)	1.5 (≈ 1.27 µM)	12 (≈ 10.1 µM)	48 (≈ 40.5 µM)	6 (≈ 5.07 µM)	12 (≈ 10.1 µM)	–	–	–	–	–	–	–	–	–	–	–
NC[C@@H]1O[C@H](O[C@H]2[C@@H](O)[C@H](O[C@@H]3[C@@H](O)[C@H](N)C[C@H](N)[C@H]3O[C@H]3O[C@H](CN)[C@@H](O)[C@H](O)[C@H]3N)O[C@@H]2C(=O)NCc2cn(CCOCCN3CCN(c4cc5c(cc4F)c(=O)c(C(=O)O)cn5C4CC4)CC3)nn2)[C@H](N)[C@@H](O)[C@@H]1O	12 (≈ 10.8 µM)	1.5 (≈ 1.35 µM)	12 (≈ 10.8 µM)	24 (≈ 21.6 µM)	6 (≈ 5.4 µM)	12 (≈ 10.8 µM)	–	–	–	–	–	–	–	–	–	–	–
NC[C@@H]1O[C@H](O[C@H]2[C@@H](O)[C@H](O[C@@H]3[C@@H](O)[C@H](N)C[C@H](N)[C@H]3O[C@H]3O[C@H](CN)[C@@H](O)[C@H](O)[C@H]3N)O[C@@H]2C(=O)Nc2ccc(-c3cn(CCCN4CCN(c5cc6c(cc5F)c(=O)c(C(=O)O)cn6C5CC5)CC4)nn3)cc2)[C@H](N)[C@@H](O)[C@@H]1O	6 (≈ 5.25 µM)	1.5 (≈ 1.31 µM)	6 (≈ 5.25 µM)	48 (≈ 42 µM)	3 (≈ 2.63 µM)	12 (≈ 10.5 µM)	–	–	–	–	–	–	–	–	–	–	–
NC[C@@H]1O[C@H](O[C@H]2[C@@H](O)[C@H](O[C@@H]3[C@@H](O)[C@H](N)C[C@H](N)[C@H]3O[C@H]3O[C@H](CN)[C@@H](O)[C@H](O)[C@H]3N)O[C@@H]2C(=O)NCc2cn(Cc3ccc(CN4CCN(c5cc6c(cc5F)c(=O)c(C(=O)O)cn6C5CC5)CC4)cc3)nn2)[C@H](N)[C@@H](O)[C@@H]1O	6 (≈ 5.25 µM)	1.5 (≈ 1.31 µM)	3 (≈ 2.63 µM)	3 (≈ 2.63 µM)	6 (≈ 5.25 µM)	12 (≈ 10.5 µM)	0.4 (≈ 0.35 µM)	1	1	6 (≈ 5.25 µM)	6 (≈ 5.25 µM)	1	0.4 (≈ 0.35 µM)	6 (≈ 5.25 µM)	–	–	–
O=C(O)c1cn(C2CC2)c2cc(N3CCNCC3)c(F)cc2c1=O [CIPROFLOXACIN]	–	< 0.005	0.02 (≈ 0.0604 µM)	0.2 (≈ 0.604 µM)	–	–	–	–	–	–	–	–	< 0.005	–	4.97	Not Active	5.89
NC[C@@H]1O[C@H](O[C@H]2[C@@H](O)[C@H](O[C@@H]3[C@@H](O)[C@H](N)C[C@H](N)[C@H]3O[C@H]3O[C@H](CN)[C@@H](O)[C@H](O)[C@H]3N)O[C@@H]2C(=O)Nc2ccc(-c3cn(CCN4CCN(c5cc6c(cc5F)c(=O)c(C(=O)O)cn6C5CC5)CC4)nn3)cc2)[C@H](N)[C@@H](O)[C@@H]1O	12 (≈ 10.6 µM)	0.75 (≈ 0.665 µM)	6 (≈ 5.32 µM)	48 (≈ 42.5 µM)	6 (≈ 5.32 µM)	24 (≈ 21.3 µM)	–	–	–	–	–	–	–	–	–	–	–
NC[C@@H]1O[C@H](O[C@H]2[C@@H](O)[C@H](O[C@@H]3[C@@H](O)[C@H](N)C[C@H](N)[C@H]3O[C@H]3O[C@H](CN)[C@@H](O)[C@H](O)[C@H]3N)O[C@@H]2C(=O)NCc2cn(CCCCCN3CCN(c4cc5c(cc4F)c(=O)c(C(=O)O)cn5C4CC4)CC3)nn2)[C@H](N)[C@@H](O)[C@@H]1O	24 (≈ 21.7 µM)	1.5 (≈ 1.35 µM)	12 (≈ 10.8 µM)	48 (≈ 43.3 µM)	6 (≈ 5.41 µM)	24 (≈ 21.7 µM)	–	–	–	–	–	–	–	–	–	–	–
